# From PubChem
# RAM inhibit = blocks the yeast RAM network | S. cerevisiae dse1pr::URA3 reporter, 5-FOA growth OD615, 2 d; analog-sensitive cbk1-as2 kinase mutant strain | inhibition, % at 50 µM | hit rate 1.8% among 190,000 | AID 868;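 active = inhibition above a set limit, 3 SD over mean compound inhibition, cut at about 8.4% in these data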;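 note: 0% = DMSO-only wells with no growth and 100% = 10 µM 1-NA-PP1 full growth; inhibition rescues growth on 5-FOA so higher OD means more RAM inhibition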
# Yeast lifespan up = yeast lifespan extension. S. cerevisiae growth with nicotinamide, OD615; deaD strain in restrictive glucose medium. inhibition of the nicotinamide effect, % at 10 µM. hit rate 0.68% among 130,000;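 active = inhibition above a set limit, placed 3 SD over the median of all compounds, cut at about 26% in these data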;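 note: 0% = nicotinamide-treated wells and 100% = cells grown without nicotinamide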
#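 Assay system: engineered S. cerevisiae DeaD replicative-lifespan strain, galactose-grown log-phase cells; medium: restrictive CSMM-D dextrose medium; also added: nicotinamide, 1.5 mM, co-present with compound; schedule: 48 h compound exposure at 30 °C, humidified; detection: absorbance at 615 nm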
# WT yeast gro inh = growth inhibition of WT yeast, mitochondrial fusion screen; mitochondrial fusion phenotypic screen, WT strain; inhibition, % at 10 µM; hit rate 2.1% among 190,000; AID 1362; in the data active = inhibition above about 58%; tested in S. cerevisiae
# KCC2 mod = modulators of human KCC2 chloride dependent transport. KCC2 cells, thallium flux FluoZin-2 fluorescence. B-score of Tl+ flux slope (higher = more flux/activation; lower = inhibition) at 10 µM. hit rate 2.2% among 190,000;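 active = thallium flux slope and its plate-corrected score both differing from the plate sample mean at a set confidence after two filtering rounds, in either direction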;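 note: slope of fluorescence scaled to starting intensity during 10 to 20 s after thallium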
# BB579 growth dn = yeast BB579 growth reduction in restrictive medium | S. cerevisiae BB579 growth, OD615, 48 h | inhibition, % at 10 µM | hit rate 0.51% among 140,000;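 active = inhibition above a set limit, 3 SD over the mean compound inhibition, cut at about 44% in these data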
#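 Material: Saccharomyces cerevisiae DeaD strain BB579, replicative lifespan model yeast; buffer or medium: CSMM-D restrictive synthetic medium containing dextrose (glucose); compound: 10 µM single dose, DMSO 0.25%; timing: 48 h compound exposure at 30 °C after 4 h preincubation; signal: turbidity as optical density at 615 nm; benchmarks: positive control amphotericin B 10 µg/mL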
# KCC2 sec1 = confirmation of human KCC2 transport modulators. shares compounds with KCC2 mod. HEK293-KCC2, thallium flux, FluoZin2 fluorescence; stronger effect = higher value. normalised thallium flux (F/F0 slope) at 10 µM. hit rate 15% among 3,700. AID 1713;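 active = thallium flux slope above the same plate's solvent-only control mean plus 3 SD; inconclusive = the two replicate wells disagree; inactive = no significant difference from solvent-only control wells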
# KCC2 bumet counter = thallium flux persisting under bumetanide in KCC2 cells, counter-screen secondary assay. shares compounds with KCC2 mod. HEK293-KCC2 + bumetanide/ouabain, thallium flux FluoZin2; stronger effect = higher value. normalized thallium flux at 10 µM. hit rate 49% among 3,700. AID 1714;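 active = thallium entry rate above the same plate's blocked-transporter control wells by more than 3 SD; inconclusive = the two repeat wells disagree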;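 note: raw slope of fluorescence over initial fluorescence between 10 and 20 s after thallium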
# KCC2 sec2 = confirmation of human KCC2 transport modulators; HEK293-KCC2, thallium flux FluoZin2 fluorescence; actives lie on both sides; F/F0 rise rate, 10–20 s post-thallium; AID 1715; normalized thallium flux at 10 µM; shares compounds with KCC2 mod; hit rate 23% among 3,700;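 active = thallium flux slope more than 3 SD above or below the plate's solvent-only control mean, mostly below; inconclusive = the two repeat wells disagreed; inactive = no significant shift from solvent-only controls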;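 note: raw slope with 0.1% DMSO as baseline and bumetanide as block control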
# HEK293 Tl flux = counter-screen for KCC2 modulators: effect in parental HEK293 cells. shares compounds with KCC2 mod. thallium flux FluoZin2, ouabain; baseline-ratio fluorescence slope, 10–20 s after thallium. thallium flux rate (normalised fluorescence) at 10 µM. hit rate 46% among 3,700;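 active = thallium flux rate significantly above the same plate's solvent-only control wells, beyond their mean plus 3 SD; inconclusive = the two replicate wells gave conflicting results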
# KCC2 retest ouab = modulates human KCC2 on retest with ouabain; shares compounds with KCC2 mod; HEK293-KCC2, thallium flux FluoZin2 fluorescence; bidirectional: low = inhibitor, high = activator; raw Tl+ flux slope (below DMSO = inhibition, above = activation) at 10 µM; hit rate 48% among 3,700; AID 1717;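 active = thallium flux slope beyond 3 SD from same-plate DMSO control mean in most replicates, usually higher, sometimes lower; inconclusive = repeat tests gave conflicting results; inactive = no significant difference from controls in most replicates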;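 note: slope of initial-normalized fluorescence between seconds 10 and 20 after thallium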
# HEK counter2 = counter-screen for KCC2 modulators: effect in parental HEK293 cells; shares compounds with KCC2 mod; thallium flux slope at 10 µM; hit rate 33% among 3,700; thallium flux FluoZin-2 fluorescence slope;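 active = thallium flux slope above the same plate's solvent-control mean plus 3 SD in both duplicate wells; inconclusive = duplicate wells that disagreed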;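 note: run without ouabain in cells lacking the KCC2 cotransporter; slope of fluorescence scaled to its starting value between 10 and 20 s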
# Active calls of the source: *; ? = inconclusive; . = not tested or not shown. Compounds with a hit are over-represented: about 5.5% of the library has one in this group of screens.
SMILES,RAM inhibit,Yeast lifespan up,WT yeast gro inh,KCC2 mod,BB579 growth dn,KCC2 sec1,KCC2 bumet counter,KCC2 sec2,HEK293 Tl flux,KCC2 retest ouab,HEK counter2
CCOc1cc(C(=S)N2CCCCC2)ccc1OCC(=O)NCc1ccccc1,1,-2,-13,.,23,.,.,.,.,.,.
Cc1cc([N+](=O)[O-])ccc1NCc1ccccc1,1,-11,10,-3.1*,-46,0.006,0.0043,0.023*,0.0066,0.017*,0.009
COc1ccc(NC(=O)C2CC(=O)N(C(C)C)C2)cc1 (stereo not drawn),1,-2,-11,-0.13,-23,.,.,.,.,.,.
CCn1c(O)c(N=NC(=O)c2cccs2)c2ccccc21,2,.,15,8.8*,.,?,0.029*,0.032,0.013*,0.027*,0.011*
C(=N\NC1=Nc2cccc3cccc1c23)/c1ccccc1,0,-1,8,-0.054,2,.,.,.,.,.,.
NC(=S)N=Nc1c(O)n(CCCl)c2ccc(Cl)cc12,5,.,-18,16*,.,0.0075,0.041*,?,0.036*,0.047*,0.024*
CCCCc1nc2ccccc2n2cc3c(=O)n(C)c(=O)n(C)c3c12,.,.,21,0.56,.,.,.,.,.,.,.
Cc1ccc2nc(NC(=O)Cn3cc4c(n3)CCCCC4)sc2c1,3,-1,11,-2.9*,-29,0.009,?,0.031,?,0.02,0.011
Cc1ncsc1CCOC(=O)c1ccc(Cl)cc1,-1,.,14,0.34,.,.,.,.,.,.,.
CCc1[nH]c(=S)c(C#N)c2c1CCCC2,0,6,-4,16*,-31,0.0065,0.014*,0.031,0.017*,?,0.014*
O=C(c1ccc(F)cc1)N1CCN(c2ccc([N+](=O)[O-])cc2-n2cccc2)CC1,.,.,.,-3.7*,.,0.0093,0.005,0.036,0.0069,0.019,0.011
CCN(CC)S(=O)(=O)c1cc(NC(=O)COC(=O)c2ccc(NC(=O)CC#N)cc2)ccc1C,4,.,7,-1.3,.,.,.,.,.,.,.
CNS(=O)(=O)c1ccc(NC(=O)c2cncc(Br)c2)cc1,2,.,7,-0.26,.,.,.,.,.,.,.
COc1ccc(CNC(=O)C(C)N2C(=O)COc3ccc(C)cc32)c(OC)c1 (stereo not drawn),.,.,.,-0.96,.,.,.,.,.,.,.
CC(C)N(C(=O)CSc1nc2c([nH]1)c(=O)n(C)c(=O)n2C)c1ccccc1,2,-9,3,-3.7*,19,0.01,0.0064,0.03,0.0078,0.019,0.01
CN(C)c1ccc(/C=N/n2c(-c3ccccc3Br)n[nH]c2=S)cc1,.,.,.,5.8*,.,0.011,0.023*,0.031,0.012*,?,0.011
C/C(=N\NC(=S)NC1CCCCC1)c1c(F)cccc1F,2,.,74*,22*,.,0.014*,0.066*,0.028,0.021*,0.046*,0.011*
Cc1nc(C(=O)NNC(=O)c2cccc(Cl)c2)c(C(F)(F)F)o1,.,.,.,11*,.,0.013*,0.019*,0.033,?,0.023,0.011*
CCCCOC(=O)CSc1nc(N)c(C#N)c(-c2ccc(OCC)cc2)c1C#N,4,3,-2,-0.46,-81,.,.,.,.,.,.
O=C1CCC(C(=O)OCc2cc(Cl)ccc2OC(F)F)N1 (stereo not drawn),1,-8,37,-0.027,-6,.,.,.,.,.,.
O=C(N/N=C/c1ccc(Br)s1)c1cccs1,.,.,.,112*,.,0.014*,0.086*,0.034,0.04*,0.049*,0.034*
CCOc1cc(S(=O)(=O)N2CCCCC2)ccc1Cl,0,-4,6,-0.19,7,.,.,.,.,.,.
O=C(c1cccc(S(=O)(=O)Nc2cccc(C(F)(F)F)c2)c1)N1CCOCC1,.,.,.,0.89,.,.,.,.,.,.,.
CN1/C(=C/C(=O)C2CC2)C(C)(C)c2ccccc21,0,.,7,-0.46,.,.,.,.,.,.,.
Cc1cccc(C)c1OCC(O)CN1CCC(CN2C(=O)c3cccc4cccc(c34)C2=O)CC1 (stereo not drawn),0,-11,42,2,-33,.,.,.,.,.,.
SMILES,RAM inhibit,Yeast lifespan up,WT yeast gro inh,KCC2 mod,BB579 growth dn,KCC2 sec1,KCC2 bumet counter,KCC2 sec2,HEK293 Tl flux,KCC2 retest ouab,HEK counter2
C/C(=N\S(=O)(=O)c1ccc(C)cc1)NC(=S)Nc1ccc(C)cc1,4,.,6,0.28,.,.,.,.,.,.,.
COC(=O)c1c(NC(=O)c2cccnc2Cl)sc(C(=O)N(C)C)c1C,1,-1,14,-0.27,-23,.,.,.,.,.,.
CC(=O)c1cccc(NC(=O)C23CC4CC(C2)CC(n2cncn2)(C4)C3)c1,1,2,-4,0.027,-34,.,.,.,.,.,.
Cc1nc2c(cnn2-c2ccccc2Cl)c(=O)n1-c1ccc(N2CCC(C)CC2)cc1,3,-6,45,.,-9,0.0092,0.0069,0.033,0.0079,0.02,0.011
O=C(c1ccccc1)c1sc(N2CCOCC2)nc1-c1ccccc1,0,.,0,0.0032,.,.,.,.,.,.,.
C=CCn1c(SCC#N)nc2ccccc2c1=O,0,-16,-12,0.17,-8,.,.,.,.,.,.
O=C(Nc1ccc(N2CCCCC2)c(Cl)c1)c1ccc(N2CCOCC2)c([N+](=O)[O-])c1,1,-16,1,.,-27,.,.,.,.,.,.
S=C(NC1CCCCC1)N1CCCCC1,.,.,.,-0.84,.,.,.,.,.,.,.
CC(Oc1ccc(Cl)cc1Cl)c1ccnc(N)n1 (stereo not drawn),0,.,16,-2.9*,.,0.0076,0.0046,0.028,0.007,0.018,0.0094
CCOC(=O)Cc1csc(NC(=S)NC(=O)c2ccc(Cl)cc2)n1,6,-11,-2,10*,-14,0.0075,0.043*,0.042*,0.042*,0.058*,0.02*
Cc1ccc(C)c(S(=O)(=O)Nc2ccccc2C(=O)Nc2ccccc2N2CCOCC2)c1,6,-5,31,-0.62,-27,.,.,.,.,.,.
COc1cc(NC(=O)C(=O)NCCN2CCNCC2)c(OC)cc1Cl,0,.,2,-0.36,.,.,.,.,.,.,.
